Screening data: PubChem BioAssay, several laboratories
Mdm2 ligase inh: MDM2-luciferase reporter signal enhancers, primary screen, MDM2 E3 ligase inhibitor project, cell-based, luminescence, 1536-well; cell-based MDM2 ubiquitination luciferase reporter, 2 h; 0 = plate control, 100 = twice control, blank-subtracted; signal enhancement, % at 5 µM; 0.11% of 210,000 active;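 active means signal enhancement of 30% or more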;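 further: luminescence tracks abundance of the self-degrading MDM2-luciferase fusion protein; higher signal means inhibition of MDM2 E3 ligase activity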
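Buffer or medium: Cells held in DMEM | Assay system: Stable mammalian line carrying autodegrading MDM2–luciferase fusion reporter | Quantity: 2000 cells/well | Times: 4 h settle plus 2 h compound, 37 °C | Doses: One concentration, 5 µM, with 0.2% DMSO | Technique: Luminescence with SteadyLite reagent, 15 min at room temperature | Benchmarks: Plate controls and plate blanks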
p97 inhibitor: inhibitors of human p97 ATPase, primary screen, biochemical. Transitional endoplasmic reticulum ATPase (Homo sapiens), P55072. recombinant p97 ATPase, Kinase-Glo ATP luminescence, 3 h. inhibition, % at 8 µM. 0.42% of 220,000 active; in the data active means inhibition above about 15%;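 further: 0% = DMSO vehicle and 100% = wells lacking enzyme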
Cl transport mod: KCC2 cotransporter modulators, thallium flux, primary screen, cell-based, HEK293 KCC2, FluoZin-2 fluorescence, MLSMR. KCC2 cells, thallium flux FluoZin-2 fluorescence. AID 1456, 2008. B-score of Tl+ flux slope (higher = more flux/activation; lower = inhibition) at 10 µM. 2.2% of 190,000 active. Solute carrier family 12 member 5 (Homo sapiens), Q9H2X9;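 active means thallium flux slope and its plate-corrected score both differing from the plate sample mean at a set confidence after two filtering rounds, in either direction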;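 further: slope of fluorescence scaled to starting intensity during 10 to 20 s after thallium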
Target sequence (Q9H2X9 whole entry, looked up): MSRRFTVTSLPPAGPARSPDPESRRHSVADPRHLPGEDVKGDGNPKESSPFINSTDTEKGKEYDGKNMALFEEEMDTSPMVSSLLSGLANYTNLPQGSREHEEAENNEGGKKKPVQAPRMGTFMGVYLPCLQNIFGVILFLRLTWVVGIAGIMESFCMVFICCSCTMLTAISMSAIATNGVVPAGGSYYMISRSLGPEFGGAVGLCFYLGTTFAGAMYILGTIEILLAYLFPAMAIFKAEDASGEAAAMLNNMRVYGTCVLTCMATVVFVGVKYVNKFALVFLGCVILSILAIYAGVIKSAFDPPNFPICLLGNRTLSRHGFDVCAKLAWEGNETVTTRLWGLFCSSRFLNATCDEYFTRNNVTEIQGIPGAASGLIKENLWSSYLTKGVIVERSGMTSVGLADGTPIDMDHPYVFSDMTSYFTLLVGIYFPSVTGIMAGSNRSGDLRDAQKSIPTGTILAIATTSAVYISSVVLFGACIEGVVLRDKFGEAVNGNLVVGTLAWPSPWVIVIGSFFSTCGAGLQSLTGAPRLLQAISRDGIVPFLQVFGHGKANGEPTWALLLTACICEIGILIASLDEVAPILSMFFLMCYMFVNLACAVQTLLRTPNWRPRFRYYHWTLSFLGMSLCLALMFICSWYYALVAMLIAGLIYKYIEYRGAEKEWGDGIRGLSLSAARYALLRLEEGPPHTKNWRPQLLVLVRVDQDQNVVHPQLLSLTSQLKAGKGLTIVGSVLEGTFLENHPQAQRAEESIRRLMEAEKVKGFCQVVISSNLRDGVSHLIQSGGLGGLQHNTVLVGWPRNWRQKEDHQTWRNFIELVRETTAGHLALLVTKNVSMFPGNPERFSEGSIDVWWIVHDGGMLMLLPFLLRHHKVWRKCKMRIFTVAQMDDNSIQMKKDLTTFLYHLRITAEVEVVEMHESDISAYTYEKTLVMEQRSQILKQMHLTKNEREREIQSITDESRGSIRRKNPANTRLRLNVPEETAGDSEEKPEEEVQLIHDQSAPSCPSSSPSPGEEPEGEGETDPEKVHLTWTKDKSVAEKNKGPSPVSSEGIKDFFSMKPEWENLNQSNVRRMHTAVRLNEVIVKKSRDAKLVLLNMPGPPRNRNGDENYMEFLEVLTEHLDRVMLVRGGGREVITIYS
ROMK mod: ROMK potassium channel modulators, primary screen, cell-based, thallium flux, MLSMR library. ATP-sensitive inward rectifier potassium channel 1 (Homo sapiens), P48048. Tet-inducible ROMK, thallium flux fluorescence; actives lie on both sides. B-score at 10 µM. 2% of 130,000 active. AID 1918, 2009;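 active means signal ratio slope over the read window, or its plate-corrected B-score, at least 3 SD from the plate mean, either direction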;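 further: B-score of the F/F0 ratio slope over 7 to 12 s after thallium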
Redox H2O2 prof: compounds producing H2O2 with reducing agent – biochemical, NIH compound library profiling, artefact control for MLSCN library redox annotation, primary screen. 0.03% of 200,000 active. activation, % at 10 µM. DTT-dependent redox cycling H2O2, phenol red/HRP absorbance; 100% = 100 µM peroxide control, 0% = buffer;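 active means activation of at least 50% relative to the plate's high and low controls in the primary single-dose screen; inactive means activation below 50%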;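 further: compound incubated with DTT at 0.8 mM final as the reducing agent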
PKD1 inh: inhibitors of human PKD1 kinase, biochemical, fluorescence polarization. PKD1 kinase fluorescence polarization assay. inhibition, % (no concentration beside the values). 0.056% of 200,000 active. AID 797, 2007; in the data active means inhibition above about 50%
* = called active by the depositor; x = no result shown. Sampled rows, rich in hits. Any-hit rate of the full collection: about 3.4%.

SMILES	Mdm2 ligase inh	p97 inhibitor	Cl transport mod	ROMK mod	Redox H2O2 prof	PKD1 inh
CCc1nnc(NS(=O)(=O)c2ccc(N3C(=O)C4CC=C(Cl)CC4C3=O)cc2)s1 (centres undefined)	-10.4	4.6	-0.27	0.592	-0.1	-3.6
Cc1ccc(C)c(C(=O)CCC(=O)Nc2cccnc2)c1	-13.9	-7.2	-0.0409	x	0.2	-1.8
O=C(CSc1nc2ccccc2[nH]1)N1CCN(c2ccc(F)cc2)CC1	-17.9	2.7	x	0.439	3.6	0.0
O=C(CCl)N(c1ccccc1)c1c[nH]c2ccccc12	-2.5	6.2	-1.76	x	1.0	-4.3
CCOC(=O)C1=C(c2ccccc2)N(C)C(=O)NC1c1ccc(OC(F)F)c(OC)c1 (centres undefined)	x	2.7	-0.492	-4.56*	0.2	-10.2
CC(=O)NC(=S)c1c(N)n(Cc2ccccc2)c(=O)n(C)c1=O	-4.5	-2.6	3.9*	-0.0231	-0.7	-6.0
C=CCn1c(=S)[nH]c2scc(-c3cccs3)c2c1=O	-11.8	3.2	88.8*	3.55*	-0.1	0.8
CCOC(=O)c1c(NS(=O)(=O)c2cccc(OC)c2)sc2c1CCC2	-8.3	0.6	37.7*	-0.311	0.6	-6.1
O=C(NCCCN1CCOCC1)c1ccc(Sc2ccccc2Cl)c([N+](=O)[O-])c1	-1.5	0.1	-0.944	-1.21	0.4	-6.8
C/C(=N\NC(=S)Nc1cccc(C)c1)c1ccccc1	-10.7	-2.8	7.42*	1.42	-8.2	8.4
COc1ccc(/C(O)=C2/C(=O)C(=O)N(CCN(C)C)C2c2cccnc2)cc1C (centres undefined)	1.5	4.8	0.412	-0.438	-1.2	-0.6
Cc1ccc(C)c(NC(=O)C(Sc2nnc(-c3cccs3)o2)c2ccccc2)c1 (centres undefined)	50.1*	1.6	0.173	x	-0.2	1.2
Cc1nc2ccccc2n1/N=C/c1cccnc1	-12.4	-1.6	x	1.25	-0.1	10.2
COc1cccc(N2CCN(S(=O)(=O)c3cccc4nsnc34)CC2)c1	-12.2	-1.9	1.13	x	0.7	1.9
CCC(CC)c1nnc(NC(=O)c2ccc3ccccc3n2)s1	-1.7	-1.7	15.7*	x	1.3	-4.9
O=C(COc1ccccc1Cl)NC(=S)N1CCc2ccccc21	0.2	-3.0	37.1*	-0.5	-7.6	-1.1
Cc1ccc(-c2c3c([nH]c(=S)c2C#N)CCCC3)o1	x	0.4	24.4*	x	0.0	4.2
CCn1c(CNc2ccc(Cl)cc2)nnc1SCC(=O)OC1CCCCC1	2.2	0.6	-0.0729	-4.16*	0.2	-6.0
COc1ccc(N2CCN(C(=O)CN(c3cccc(Br)c3)S(C)(=O)=O)CC2)cc1	20.6	4.0	0.000864	x	1.5	-1.3
C#CCNC(=O)C1CCN(c2ccc(S(=O)(=O)N3CCOCC3)cc2Cl)CC1	-5.9	5.3	-0.817	1.57	-0.1	-7.3
Cc1ccc(Cl)cc1N1CCN(Cc2nnnn2C2CCCCC2)CC1	-19.0	-1.7	x	-0.839	0.0	6.7
Cc1ccccc1OCC(=O)Nc1ccc2c(c1)OCO2	-16.2	3.2	-0.681	0.0136	2.1	-0.2
Cc1ccc(NC(=O)NNC(=O)Cn2nc(-c3ccccc3)c(-c3ccccc3)c(C#N)c2=O)cc1	-13.9	14.6*	0.578	1.78	-4.0	4.3
O=C(NC1CC2CCC1C2)c1ccc(CN2CCOCC2)cc1 (centres undefined)	-9.8	-5.0	-0.586	0.0113	-0.2	-1.4
O=C1CC(=O)c2c1cccc2[N+](=O)[O-]	-10.7	17.4*	-0.419	-0.677	x	x
SMILES	Mdm2 ligase inh	p97 inhibitor	Cl transport mod	ROMK mod	Redox H2O2 prof	PKD1 inh
COc1ccc(Br)cc1CSC(=N)N	-16.4	0.8	0.985	-1.3	-0.4	2.6
Cc1ccc(C(=O)NS(=O)(=O)c2ccccc2)cc1	8.4	5.2	0.229	0.132	0.0	-4.5
CCCCn1c(N)c(C(=S)NC(=O)CC(C)C)c(=O)n(C)c1=O	-2.9	-8.3	23.5*	x	-0.9	-5.5
O=C(CSc1nnc(CNc2ccc(F)cc2)o1)N1CCN(C(=O)c2ccco2)CC1	-16.4	6.4	-0.635	x	-1.9	-17.7
CCC(=O)NNc1nc2c(F)cc(F)cc2s1	-13.2	15.7*	x	0.945	-9.5	0.4
Cc1cccc(N2C(=O)C(Oc3ccc(Cl)cc3Cl)C2C=O)c1C (centres undefined)	-6.5	3.7	-3.01*	-4.89*	0.1	-6.4
O=C(CC(=O)c1cc(Cl)ccc1O)c1ccccc1	2.6	-2.2	9.99*	x	2.3	-1.5
Nc1cc(N)c(OCC(F)(F)F)cc1OCC(F)(F)F	-3.1	18.9*	0.688	x	1.8	4.1
CCOC(=O)C1CCN(Cc2ccccc2C)CC1	-4.4	-0.3	-0.13	0.594	0.2	-5.6
O=C(O)C1CCN(c2nc(-c3ccccc3)nc3c2oc2ccccc23)CC1	-13.9	-2.8	-2.85*	-1.02	2.6	-8.3
C/C(=N\NC(=S)NCCc1ccccc1)c1ccc(C)cc1	x	-6.3	2.91*	x	2.8	-5.3
CC(C)CNC(=S)NC(=O)c1ccccc1Cl	3.6	-0.9	49.8*	x	0.0	-11.9
O=C1CN(C(=O)c2ccc(F)c(S(=O)(=O)N3CCOCC3)c2)c2ccccc2N1	-7.7	3.7	-0.694	0.658	-1.5	6.7
O=C(NC(=S)N1CCN(Cc2ccc3c(c2)OCO3)CC1)c1ccc(Cl)cc1	-12.6	5.7	75.2*	x	0.0	-5.1
O=C(O)Cc1csc(NC(=O)CSc2cccc(C(=O)O)n2)n1	-15.9	7.7	2.46	0.018	x	x
CCc1ccc(/C=c2\s/c(=C\C(=O)C(C)(C)C)[nH]c2=O)cc1	-14.6	-5.0	7.01*	-0.293	-0.1	-4.7
Fc1ccc2nc(Nc3ccccc3)sc2c1	-9.5	-1.3	0.692	0.69	0.3	-0.8
CCOC(=O)c1cnn(-c2sc(C(=O)OCC)c(C)c2C(=O)OCC)c1N	x	-3.4	43.2*	x	0.0	1.7
COc1ccc(Cl)cc1-c1nc(-c2ccc(NC(=O)c3ccncc3)cc2)no1	x	-2.1	2.07	x	3.6	-7.2
COc1cc(N2C(=O)CSC23C(=O)Nc2ccccc23)cc(OC)c1OC (centres undefined)	-6.6	2.2	-0.126	0.0158	0.8	-2.1
